Laboratory results as given in ChEMBL document CHEMBL1287787, “Design and synthesis of disubstituted thiophene and thiazole based inhibitors of JNK” (Bioorg Med Chem Lett, 2010).

Columns and labels:
[1] = target: Mitogen-activated protein kinase 8 (Homo sapiens, UniProt P45983); test: Inhibition of recombinant JNK1 after 60 mins by TR-FRET assay
MDCK = test: Efflux ratio of permeability from […] side in MDCK cells expressing p-gp after 120 mins; format: ADME, cell-based, Canis lupus familiaris; conditions: dog, 2 h
[2] = Metabolic stability in human liver microsomes assessed as compound remaining after 30 mins; format: ADME, Microsome; conditions: read-out: Stability
Procedure, shortened: (§1)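 Test compound incubated with mouse or human liver microsomes for 30 min. Read-out is the percent of parent compound remaining at the end of the incubation.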

[3] = target: Mitogen-activated protein kinase 9 (Homo sapiens, UniProt P45984); test: Inhibition of recombinant JNK2 after 60 mins by TR-FRET assay
[4] = Metabolic stability in mouse liver microsomes assessed as compound remaining after 30 mins; format: ADME, Microsome; conditions: read-out: Stability; procedure, shortened: as §1
[5] = target: Mitogen-activated protein kinase 14 (Homo sapiens, UniProt Q16539); test: Inhibition of recombinant p38alpha after 60 mins by TR-FRET assay
[6] = target: T1, Mitogen-activated protein kinase 1 (Homo sapiens, UniProt P28482); test: Inhibition of recombinant Erk2 after 60 mins by TR-FRET assay
[7] = target: T2, Mitogen-activated protein kinase 10 (Homo sapiens, UniProt P53779); test: Inhibition of recombinant JNK3 after 60 mins by TR-FRET assay
MDR1 = test: Permeability from apical to basolateral side of MDCK cells expressing MDR1 after 120 mins; format: ADME, cell-based, Canis lupus familiaris; conditions: dog, read-out: permeability
[8] = Solubility of compound in Hank's buffered salt solution; format: physicochemical
[9] = target: Dual specificity tyrosine-phosphorylation-regulated kinase 1B (Homo sapiens) (UniProt Q9Y463); test: Inhibition of DYRK1B at 10 uM
[10] = target: Tyrosine-protein kinase Lck (Homo sapiens) (UniProt P06239); test: Inhibition of LCK at 10 uM
[11] = target: Cyclin-dependent kinase 1/cyclin B (Homo sapiens) (UniProt P06493+P14635+Q8WWL7+O95067); test: Inhibition of CDK1/cyclin B at 10 uM; format: protein-complex assay
[12] = target: Protein-tyrosine kinase 2-beta (Homo sapiens) (UniProt Q14289); test: Inhibition of PTK2B at 10 uM
[13] = target: Insulin receptor (Homo sapiens) (UniProt P06213); test: Inhibition of INSR at 10 uM
[14] = target: Receptor tyrosine-protein kinase erbB-4 (Homo sapiens) (UniProt Q15303); test: Inhibition of ERBB4 at 10 uM
[15] = target: Cyclin-dependent kinase 5/CDK5 activator 1 (Homo sapiens) (UniProt Q00535+Q15078); test: Inhibition of CDK5/p25 at 10 uM; format: protein-complex assay
[16] = target: T1, Mitogen-activated protein kinase 1; test: Inhibition of MAPK1 at 10 uM
[17] = test system: RAF proto-oncogene serine/threonine-protein kinase (Homo sapiens), P04049 [Y340D,Y341D]; test: Inhibition of RAF1 Y340D/Y341D mutant at 10 uM
[18] = target: Glycogen synthase kinase-3 beta (Homo sapiens) (UniProt P49841); test: Inhibition of GSK3-beta at 10 uM
[19] = target: Protein kinase C beta type (Homo sapiens) (UniProt P05771); test: Inhibition of PRKCB1 at 10 uM
[20] = target: Serine/threonine-protein kinase PLK1 (Homo sapiens) (UniProt P53350); test: Inhibition of PLK1 at 10 uM
[21] = target: T2, Mitogen-activated protein kinase 10; conditions: 10 uM
[22] = target: cAMP-dependent protein kinase catalytic subunit alpha (Homo sapiens) (UniProt P17612); test: Inhibition of PRKACA at 10 uM
[23] = target: Tyrosine-protein kinase SYK (Homo sapiens) (UniProt P43405); test: Inhibition of SYK at 10 uM
[24] = target: Serine/threonine-protein kinase PAK 4 (Homo sapiens) (UniProt O96013); test: Inhibition of PAK4 at 10 uM
[25] = target: Receptor-interacting serine/threonine-protein kinase 2 (Homo sapiens) (UniProt O43353); test: Inhibition of RIPK2 at 10 uM
[26] = target: PI3-kinase p110-alpha/p85-alpha (Homo sapiens) (UniProt P27986+P42336); test: Inhibition of PIK3CA/PIK3R1 at 10 uM; format: protein-complex assay
[27] = target: Dual specificity protein kinase TTK (Homo sapiens) (UniProt P33981); test: Inhibition of TTK at 10 uM
[28] = target: RAC-alpha serine/threonine-protein kinase (Homo sapiens) (UniProt P31749); test: Inhibition of AKT1 at 10 uM
[29] = target: Tyrosine-protein kinase JAK1 (Homo sapiens) (UniProt P23458); test: Inhibition of JAK1 at 10 uM
[30] = target: Serine/threonine-protein kinase Chk1 (Homo sapiens) (UniProt O14757); test: Inhibition of CHEK1 at 10 uM
[31] = target: Serine/threonine-protein kinase PLK3 (Homo sapiens) (UniProt Q9H4B4); test: Inhibition of PLK3 at 10 uM
[32] = target: Receptor-type tyrosine-protein kinase FLT3 (Homo sapiens) (UniProt P36888); test: Inhibition of FLT3 at 10 uM
[33] = target: Calcium/calmodulin-dependent protein kinase type II subunit alpha (Homo sapiens) (UniProt Q9UQM7); test: Inhibition of CAMK2A at 10 uM
[34] = target: Tyrosine-protein kinase ABL1 (Homo sapiens) (UniProt P00519); test: Inhibition of ABL1 at 10 uM
[35] = target: Proto-oncogene tyrosine-protein kinase receptor Ret (Homo sapiens) (UniProt P07949); test: Inhibition of RET at 10 uM
[36] = target: Serine/threonine-protein kinase PLK2 (Homo sapiens) (UniProt Q9NYY3); test: Inhibition of PLK2 at 10 uM
[37] = target: Aurora kinase A (Homo sapiens) (UniProt O14965); test: Inhibition of AURKA at 10 uM
[38] = target: Dual specificity protein kinase CLK1 (Homo sapiens) (UniProt P49759); test: Inhibition of CLK1 at 10 uM
[39] = target: Cyclin-dependent kinase 2/cyclin A (Homo sapiens) (UniProt P24941+P20248+P78396); test: Inhibition of CDK2/cyclin A at 10 uM; format: protein-complex assay
[40] = target: Serine/threonine-protein kinase 16 (Homo sapiens) (UniProt O75716); test: Inhibition of STK16 at 10 uM
[41] = target: Serine/threonine-protein kinase 3 (Homo sapiens) (UniProt Q13188); test: Inhibition of STK3 at 10 uM
[42] = target: Serine/threonine-protein kinase MARK2 (Homo sapiens) (UniProt Q7KZI7); test: Inhibition of MARK2 at 10 uM
[43] = target: Macrophage colony-stimulating factor 1 receptor (Homo sapiens) (UniProt P07333); test: Inhibition of CSF1R at 10 uM
[44] = target: Platelet-derived growth factor receptor alpha (Homo sapiens) (UniProt P16234); test: Inhibition of PDGFRA at 10 uM
[45] = target: Rho-associated protein kinase 2 (Homo sapiens) (UniProt O75116); test: Inhibition of ROCK2 at 10 uM

T1 sequence (P28482 whole entry): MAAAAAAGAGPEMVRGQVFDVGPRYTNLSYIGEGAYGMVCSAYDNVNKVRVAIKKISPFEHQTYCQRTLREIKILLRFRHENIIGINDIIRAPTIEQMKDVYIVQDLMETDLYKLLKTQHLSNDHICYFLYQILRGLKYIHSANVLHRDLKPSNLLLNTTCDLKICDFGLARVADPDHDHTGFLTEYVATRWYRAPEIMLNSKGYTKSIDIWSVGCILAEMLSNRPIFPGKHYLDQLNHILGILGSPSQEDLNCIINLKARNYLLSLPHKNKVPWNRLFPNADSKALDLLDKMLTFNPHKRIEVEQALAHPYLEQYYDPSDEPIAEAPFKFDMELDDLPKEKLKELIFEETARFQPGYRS
Sequence of Mitogen-activated protein kinase 9 (P45984 whole entry): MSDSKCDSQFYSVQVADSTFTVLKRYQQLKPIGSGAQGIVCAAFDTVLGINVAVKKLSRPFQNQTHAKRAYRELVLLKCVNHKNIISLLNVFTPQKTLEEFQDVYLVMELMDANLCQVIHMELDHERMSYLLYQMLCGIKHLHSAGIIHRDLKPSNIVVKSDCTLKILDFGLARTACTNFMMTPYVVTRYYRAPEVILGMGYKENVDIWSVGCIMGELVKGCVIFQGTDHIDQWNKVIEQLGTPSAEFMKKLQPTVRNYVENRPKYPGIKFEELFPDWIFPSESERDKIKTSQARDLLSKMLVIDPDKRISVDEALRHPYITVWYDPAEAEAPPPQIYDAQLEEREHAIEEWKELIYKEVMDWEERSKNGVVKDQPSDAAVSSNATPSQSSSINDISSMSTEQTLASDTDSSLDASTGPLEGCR
T2 sequence (P53779 whole entry): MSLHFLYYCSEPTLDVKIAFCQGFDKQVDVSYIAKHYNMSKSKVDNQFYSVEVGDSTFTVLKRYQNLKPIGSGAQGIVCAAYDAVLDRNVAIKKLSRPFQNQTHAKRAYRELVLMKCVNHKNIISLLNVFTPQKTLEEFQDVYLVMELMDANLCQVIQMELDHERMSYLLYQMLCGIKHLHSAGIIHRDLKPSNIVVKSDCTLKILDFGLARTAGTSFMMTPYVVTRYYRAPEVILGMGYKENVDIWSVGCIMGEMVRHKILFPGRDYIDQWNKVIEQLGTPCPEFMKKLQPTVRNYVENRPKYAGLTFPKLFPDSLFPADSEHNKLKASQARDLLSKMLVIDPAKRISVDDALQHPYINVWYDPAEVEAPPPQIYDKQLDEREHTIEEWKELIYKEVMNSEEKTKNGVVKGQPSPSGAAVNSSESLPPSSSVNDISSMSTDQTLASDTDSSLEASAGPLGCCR
Sequence of Mitogen-activated protein kinase 8 (P45983 whole entry): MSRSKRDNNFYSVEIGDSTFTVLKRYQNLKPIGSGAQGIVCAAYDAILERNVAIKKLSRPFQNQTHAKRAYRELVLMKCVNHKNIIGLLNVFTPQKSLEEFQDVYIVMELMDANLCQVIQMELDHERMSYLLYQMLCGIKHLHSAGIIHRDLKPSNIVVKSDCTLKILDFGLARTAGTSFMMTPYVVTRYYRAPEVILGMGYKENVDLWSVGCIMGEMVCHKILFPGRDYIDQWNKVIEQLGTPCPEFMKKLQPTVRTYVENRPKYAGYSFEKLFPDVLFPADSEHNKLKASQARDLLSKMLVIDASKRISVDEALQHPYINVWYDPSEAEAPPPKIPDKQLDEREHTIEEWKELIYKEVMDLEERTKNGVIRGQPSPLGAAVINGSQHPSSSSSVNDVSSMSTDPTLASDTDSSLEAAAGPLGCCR
Sequence of Mitogen-activated protein kinase 14 (Q16539 whole entry): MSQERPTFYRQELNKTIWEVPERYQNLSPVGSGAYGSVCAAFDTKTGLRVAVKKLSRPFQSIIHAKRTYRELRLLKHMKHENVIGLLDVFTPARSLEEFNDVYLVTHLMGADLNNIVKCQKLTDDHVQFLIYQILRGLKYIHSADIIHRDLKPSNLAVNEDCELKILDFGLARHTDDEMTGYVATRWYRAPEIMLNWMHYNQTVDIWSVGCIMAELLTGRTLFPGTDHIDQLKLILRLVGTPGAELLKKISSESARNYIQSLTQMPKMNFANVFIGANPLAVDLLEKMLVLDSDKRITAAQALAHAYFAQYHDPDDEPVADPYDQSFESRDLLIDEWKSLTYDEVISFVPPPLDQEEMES
Sequence of Receptor-type tyrosine-protein kinase FLT3 (Homo sapiens) (P36888 whole entry): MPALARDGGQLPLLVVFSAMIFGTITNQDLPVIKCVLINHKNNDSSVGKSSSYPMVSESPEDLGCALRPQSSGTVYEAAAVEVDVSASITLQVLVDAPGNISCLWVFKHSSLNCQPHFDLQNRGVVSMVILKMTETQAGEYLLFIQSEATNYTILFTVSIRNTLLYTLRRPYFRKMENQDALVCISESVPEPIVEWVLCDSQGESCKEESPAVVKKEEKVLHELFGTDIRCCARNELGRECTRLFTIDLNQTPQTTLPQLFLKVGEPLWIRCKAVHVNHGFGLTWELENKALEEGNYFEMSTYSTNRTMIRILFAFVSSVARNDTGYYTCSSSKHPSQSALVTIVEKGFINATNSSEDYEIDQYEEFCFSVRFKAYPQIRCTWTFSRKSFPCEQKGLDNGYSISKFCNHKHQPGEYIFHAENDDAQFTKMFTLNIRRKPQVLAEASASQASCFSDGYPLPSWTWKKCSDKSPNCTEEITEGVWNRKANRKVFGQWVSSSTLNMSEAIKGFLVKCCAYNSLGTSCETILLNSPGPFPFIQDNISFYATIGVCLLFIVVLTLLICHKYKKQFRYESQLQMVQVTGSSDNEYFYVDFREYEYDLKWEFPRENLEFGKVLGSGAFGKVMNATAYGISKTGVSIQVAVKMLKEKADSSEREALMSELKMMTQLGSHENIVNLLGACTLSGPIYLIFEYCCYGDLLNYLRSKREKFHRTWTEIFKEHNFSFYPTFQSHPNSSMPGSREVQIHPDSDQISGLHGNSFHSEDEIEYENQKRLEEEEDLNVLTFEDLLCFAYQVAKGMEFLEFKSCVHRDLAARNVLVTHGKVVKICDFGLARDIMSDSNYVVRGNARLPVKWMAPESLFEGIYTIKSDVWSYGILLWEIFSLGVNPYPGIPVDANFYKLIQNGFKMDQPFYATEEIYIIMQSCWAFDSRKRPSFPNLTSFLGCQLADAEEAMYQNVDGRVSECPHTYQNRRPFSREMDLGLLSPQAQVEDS
Sequence of Receptor tyrosine-protein kinase erbB-4 (Homo sapiens) (Q15303 whole entry): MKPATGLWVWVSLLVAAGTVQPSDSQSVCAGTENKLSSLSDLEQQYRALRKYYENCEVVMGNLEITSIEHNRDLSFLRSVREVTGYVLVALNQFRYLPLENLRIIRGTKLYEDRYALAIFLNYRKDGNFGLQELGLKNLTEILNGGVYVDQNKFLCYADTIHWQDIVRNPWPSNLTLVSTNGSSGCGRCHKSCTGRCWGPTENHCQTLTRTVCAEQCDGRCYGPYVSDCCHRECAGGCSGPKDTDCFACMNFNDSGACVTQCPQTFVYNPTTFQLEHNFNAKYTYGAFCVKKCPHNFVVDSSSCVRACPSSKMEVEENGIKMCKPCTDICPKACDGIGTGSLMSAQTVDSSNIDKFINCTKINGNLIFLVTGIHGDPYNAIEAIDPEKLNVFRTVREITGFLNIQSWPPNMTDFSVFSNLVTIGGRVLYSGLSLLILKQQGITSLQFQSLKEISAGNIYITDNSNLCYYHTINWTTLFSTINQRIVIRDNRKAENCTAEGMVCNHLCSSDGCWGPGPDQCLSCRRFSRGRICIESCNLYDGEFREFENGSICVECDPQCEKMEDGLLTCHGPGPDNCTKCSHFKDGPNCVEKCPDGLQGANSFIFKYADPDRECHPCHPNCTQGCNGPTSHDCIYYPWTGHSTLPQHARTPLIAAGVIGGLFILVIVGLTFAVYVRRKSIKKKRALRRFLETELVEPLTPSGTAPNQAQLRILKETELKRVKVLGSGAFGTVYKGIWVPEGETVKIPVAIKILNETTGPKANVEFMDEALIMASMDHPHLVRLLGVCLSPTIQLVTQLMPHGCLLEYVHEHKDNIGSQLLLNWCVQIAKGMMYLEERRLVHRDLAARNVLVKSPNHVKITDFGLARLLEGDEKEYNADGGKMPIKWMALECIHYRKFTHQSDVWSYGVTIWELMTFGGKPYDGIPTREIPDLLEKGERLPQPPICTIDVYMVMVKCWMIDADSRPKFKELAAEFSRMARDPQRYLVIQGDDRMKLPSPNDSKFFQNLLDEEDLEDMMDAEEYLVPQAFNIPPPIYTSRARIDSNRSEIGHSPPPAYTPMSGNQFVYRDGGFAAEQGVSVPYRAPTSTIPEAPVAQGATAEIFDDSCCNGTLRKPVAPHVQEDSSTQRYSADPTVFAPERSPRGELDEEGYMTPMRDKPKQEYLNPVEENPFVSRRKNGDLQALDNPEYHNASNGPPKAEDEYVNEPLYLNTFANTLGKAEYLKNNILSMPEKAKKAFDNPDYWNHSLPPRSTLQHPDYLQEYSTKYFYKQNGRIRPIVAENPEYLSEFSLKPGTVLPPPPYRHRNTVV
Sequence of Dual specificity tyrosine-phosphorylation-regulated kinase 1B (Homo sapiens) (Q9Y463 whole entry, looked up): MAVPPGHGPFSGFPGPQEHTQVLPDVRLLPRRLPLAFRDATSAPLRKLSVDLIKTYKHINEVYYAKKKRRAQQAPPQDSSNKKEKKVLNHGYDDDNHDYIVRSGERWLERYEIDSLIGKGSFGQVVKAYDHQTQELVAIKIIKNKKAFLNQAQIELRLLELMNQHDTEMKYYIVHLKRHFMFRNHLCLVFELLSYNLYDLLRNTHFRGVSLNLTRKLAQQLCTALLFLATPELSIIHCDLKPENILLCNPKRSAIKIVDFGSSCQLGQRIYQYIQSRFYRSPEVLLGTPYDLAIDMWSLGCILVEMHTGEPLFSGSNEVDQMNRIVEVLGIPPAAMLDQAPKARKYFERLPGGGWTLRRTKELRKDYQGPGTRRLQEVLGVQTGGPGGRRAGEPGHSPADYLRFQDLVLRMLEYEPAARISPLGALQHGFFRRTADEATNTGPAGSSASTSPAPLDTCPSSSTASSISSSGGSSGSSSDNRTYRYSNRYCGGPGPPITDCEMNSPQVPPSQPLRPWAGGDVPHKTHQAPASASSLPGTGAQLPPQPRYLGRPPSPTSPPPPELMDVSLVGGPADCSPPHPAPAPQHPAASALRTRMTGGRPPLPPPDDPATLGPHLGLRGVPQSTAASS

COC(=O)c1ncsc1NC(=O)Cc1cccc2cnccc12
IC50 [1]: 1700 nM | Ratio (MDCK): 0.8 | remaining at 0.5 h [2]: 41% | IC50 [3]: 5300 nM | remaining at 0.5 h [4]: 11% | IC50 [5]: > 50000 nM | IC50 [6]: > 50000 nM | IC50 [7]: 1600 nM

O=C(Cc1cccc2cnccc12)Nc1ccsc1-c1cscn1
IC50 [1]: 140 nM | Ratio (MDCK): 1.1 | remaining at 0.5 h [2]: 4% | IC50 [3]: 940 nM | remaining at 0.5 h [4]: 1% | IC50 [5]: > 50000 nM | Papp A→B at 2 h (MDR1): 26.1 ×10⁻⁶ cm/s | IC50 [6]: > 50000 nM | solubility [8]: 90 µM | IC50 [7]: 160 nM

O=C(Cc1cccc2ncccc12)Nc1ccsc1-c1nnc[nH]1
IC50 [1]: 270 nM | Ratio (MDCK): 4.2 | remaining at 0.5 h [2]: 67% | IC50 [3]: 710 nM | remaining at 0.5 h [4]: 23% | Papp A→B at 2 h (MDR1): 6 ×10⁻⁶ cm/s | IC50 [6]: > 50000 nM | solubility [8]: > 100 µM | IC50 [7]: 560 nM

O=C(Cc1cccc2cnccc12)Nc1scnc1-c1ncn[nH]1
IC50 [1]: 710 nM | Ratio (MDCK): 5 | remaining at 0.5 h [2]: 14% | IC50 [3]: 2600 nM | remaining at 0.5 h [4]: 15% | IC50 [5]: > 50000 nM | IC50 [6]: 24000 nM | IC50 [7]: 820 nM

COc1ccc(CC(=O)Nc2ccsc2-c2cnccn2)cc1
IC50 [1]: 1100 nM | remaining at 0.5 h [2]: 0% | IC50 [3]: 5700 nM | remaining at 0.5 h [4]: 0% | IC50 [5]: > 50000 nM | Papp A→B at 2 h (MDR1): 22.2 ×10⁻⁶ cm/s | IC50 [6]: > 50000 nM | IC50 [7]: 1500 nM

O=C(Cc1cccc2cnccc12)Nc1scnc1-c1cnccn1
IC50 [1]: 410 nM | Ratio (MDCK): 0.73 | remaining at 0.5 h [2]: 2% | IC50 [3]: 2000 nM | remaining at 0.5 h [4]: 3% | IC50 [5]: > 50000 nM | IC50 [6]: > 50000 nM | IC50 [7]: 470 nM

O=C(Cc1cccc2cnccc12)Nc1scnc1-c1cscn1
Inihibition [9]: 21% | Inihibition [10]: 6% | Inihibition [11]: 4% | IC50 [1]: 48 nM | Ratio (MDCK): 1.9 | Inihibition [12]: 6% | Inihibition [13]: 3% | remaining at 0.5 h [2]: 79% | Inihibition [14]: 4% | Inihibition [15]: 9% | Inihibition [16]: 16% | Inihibition [17]: 5% | Inihibition [18]: 13% | Inihibition [19]: 18% | Inihibition [20]: 8% | Inihibition [21]: 69% | Inihibition [22]: 14% | Inihibition [23]: 6% | Inihibition [24]: -4% | Inihibition [25]: 16% | IC50 [3]: 470 nM | Inihibition [26]: 31% | remaining at 0.5 h [4]: 50% | IC50 [5]: > 50000 nM | Inihibition [27]: 85% | Inihibition [28]: 2% | IC50 [6]: > 50000 nM | Inihibition [29]: 4% | Inihibition [30]: 8% | Inihibition [31]: 17% | Inihibition [32]: 37% | Inihibition [33]: 9% | Inihibition [34]: 7% | Inihibition [35]: 21% | Inihibition [36]: 24% | IC50 [7]: 77 nM | Inihibition [37]: 27% | Inihibition [38]: 7% | Inihibition [39]: 9% | Inihibition [40]: 9% | Inihibition [41]: 5% | Inihibition [42]: 8% | Inihibition [43]: 33% | Inihibition [44]: 7% | Inihibition [45]: 3%
